# Screens deposited in PubChem by Johns Hopkins Ion Channel Center.
# KCNQ1 pot – potentiates or activates the human KCNQ1 potassium channel; CHO-K1 KCNQ1, thallium flux FluxOR fluorescence; active compounds read high; B-score at 10 µM; hit rate 0.35% among 310,000; P51787;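 active = fluorescence ratio B-score, a plate-corrected score, at least three library SD, with initial intensity B-score within 5 SD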
#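 assay system = CHO-K1 cells stably expressing KCNQ1 | medium = assay buffer, equal DMSO in all wells | timing = 37 °C overnight plating, 90-min dark dye load, 20-min compound pretreatment | measured by = kinetic FluxOR thallium fluorescence, 10-s 1-Hz baseline, 110-s post-stimulus read | measure = fluorescence change relative to baseline, converted to B score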
# KCNQ1 block – inhibitors of human KCNQ1 potassium channel. B-score at 10 µM. P51787. hit rate 1.3% among 310,000. AID 2642. CHO-K1 KCNQ1, FluxOR thallium flux fluorescence; active compounds read high;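 active = compounds whose thallium flux B-score, printed positive for inhibition, exceeds three library SD while starting fluorescence stays within three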;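 note: channel opened by potassium depolarization with thallium stimulus after 20 min compound exposure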
# Kir21 inh – inhibitors of mouse Kir2.1 inward-rectifier potassium channel; B-score at 10 µM; HEK293-Kir2.1, FluxOR thallium flux fluorescence; active compounds read low; hit rate 0.85% among 310,000; AID 1672;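 active = fluorescence ratio B-score at or below minus 3 SD of library scores, with starting-brightness B-score within 2 SD, cut at about -4.2 in these data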;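 note: channel flux triggered by added potassium and thallium sulfate stimulus; B-score of peak minus minimum fluorescence over baseline after thallium stimulus; more negative B-score means stronger Kir2.1 block with less thallium influx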
# KCNK9 block – inhibitors of human KCNK9 two-pore domain potassium channel. Q9NPC2. hit rate 1.2% among 310,000. B-score at 10 µM. HEK293 KCNK9, FluxOR thallium flux fluorescence; active compounds read low;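 active = ratio B-score over 3 SD below the library mean, with starting fluorescence within 5 SD of its mean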;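 note: negative B-score means less thallium flux so channel inhibition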
# KCNK3 block – human KCNK3 channel inhibition, primary screen. B-score at 10 µM. O14649. hit rate 0.84% among 340,000. AID 602410. CHO-KCNK3 thallium flux, FluxOR fluorescence; active compounds read low;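 active = B-score under library mean minus 4 SD, starting fluorescence ratio at most library mean plus 5 SD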;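 note: more negative B-score means stronger inhibition of thallium flux through KCNK3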
# hERG protect – shields human hERG channel from block by proarrhythmic agents; Q12809; CHO-hERG, FluxOR thallium flux, dofetilide IC70 present; activation (rescue from dofetilide block), less the hit threshold, % at 10 µM; hit rate 0.51% among 310,000;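 active = activation above the mean of controls blocked by dofetilide plus 5 SD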;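 note: thallium influx through hERG after potassium depolarization seen as dye fluorescence rise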
# * hit, by the source's call; i = inactive; . = no result given. Hits are enriched below; roughly 3.7% of the tested compounds scored in any of these assays.
SMILES,KCNQ1 pot,KCNQ1 block,Kir21 inh,KCNK9 block,KCNK3 block,hERG protect
Cc1cc2cc(CCNC(=O)C3c4ccccc4Oc4ccccc43)c(=O)[nH]c2cc1C,i,i,-0.14,i,.,-9
COc1ccc(C(=O)N2CCOC2CNC(=O)C(=O)NCCc2ccccc2OC)cc1 (stereo unspecified),i,i,-0.19,i,i,-8
Cc1cc(C)nc(SCC(=O)c2ccc(F)cc2F)n1,i,i,0.74,i,i,-4
COc1cccc(/C=C2\C(=O)N(c3cccc(C)c3)C(=O)c3ccccc32)c1,i,i,-9.2*,i,i,-10
Cc1ccc(S(=O)(=O)N2c3ccccc3CC2C)cc1 (stereo unspecified),i,i,-2.5,i,i,-15
COc1ccc(-c2csc3ncnc(N4CCN(Cc5ccccc5)CC4)c23)cc1,i,i,0.67,i,i,-20
O/N=C/c1cc(Br)cs1,i,i,0.3,i,i,-6
CCN(CC)C(=O)Cn1cc(C(=O)C(=O)N2CC=C(c3ccccc3)CC2)c2ccccc21,i,i,-0.2,i,i,38*
COc1cccc(-n2c(N)cc(=O)nc2SCC(=O)N2CCN(c3ccccc3)CC2)c1,i,i,0.62,i,i,-7
CN(C)CCCN(C(=O)c1ccc([N+](=O)[O-])s1)c1nc2cc3c(cc2s1)OCCO3,i,i,0.25,i,i,-17
O=C(CSc1ncn[nH]1)Nc1ccccc1Sc1ccc(Cl)cc1,i,i,-4.7*,i,i,-12
COc1cccc(NC(=O)c2cc3cccc(OC)c3o/c2=N\O)c1,i,7*,-1.6,i,.,-9
CCOc1ccc(Nc2ccc([N+](=O)[O-])c3nonc23)cc1,i,7*,-1.1,i,i,-7
CCN(CC)C(=O)[C@H]1CC(CC(=O)NCc2ccco2)C(=O)N2CCc3c([nH]c4ccc(OC)cc34)[C@]12C (stereo partly specified),.,.,.,.,i,.
Cc1c(C(=O)NCc2ccccc2)oc2ccc(S(=O)(=O)N3CCC4(CC3)OCCO4)cc12,i,i,-0.06,i,i,-4
Cn1c(SCc2ccc(F)cc2Cl)nc2ccccc2c1=O,.,.,.,.,-8.9*,.
Cc1c(C(=O)Nc2ccc(Cl)cc2)c2ccccn2c1C(=O)c1ccc(F)cc1,i,i,-3,i,i,-7
COc1cccc(CN(C(=O)Cc2c[nH]c3ccccc23)C(C(=O)NC2CCCCC2)c2cccs2)c1 (stereo unspecified),i,7*,-1.6,i,i,-14
CC(C)(C)c1ccc(C(=O)NNc2ncccc2-n2cccc2)cc1,i,7*,0.72,i,i,-6
COc1cc(NC(=O)COc2cc(O)c3c(c2)OC(C)(C)CC3=O)cc(OC)c1OC,i,9*,0.02,i,i,-28
COc1cc(NC(=O)c2csc(-c3ccncc3)n2)cc(C(=O)Nc2cccc(C(F)(F)F)c2)c1,i,11*,0.51,i,i,-26
Cc1ccc(OCCC(=O)NNC(=O)c2ccccc2F)cc1,.,.,.,.,i,.
Cc1nc(CNS(=O)(=O)c2ccc(F)cc2)cs1,i,i,-3.2,i,i,0
CC1CCCCC12NC(=O)N(CC(=O)Nc1ccc3[nH]c(=O)[nH]c3c1)C2=O (stereo unspecified),i,i,-0.01,i,i,-8
CCC1C(=O)CC(c2ccc([N+](=O)[O-])cc2)NC1c1ccc([N+](=O)[O-])cc1 (stereo unspecified),i,8*,0.14,i,i,-15
SMILES,KCNQ1 pot,KCNQ1 block,Kir21 inh,KCNK9 block,KCNK3 block,hERG protect
CC1(C)CCC(=O)N2CC[C@H]3C[C@H](OC(=O)Nc4ccc5c(c4)OCO5)C[C@@H]1[C@H]32,i,i,-1.4,-8*,i,-9
O=C1c2ccccc2C2(c3cc(C(F)(F)F)cc(C(F)(F)F)c3)NCCN12 (stereo unspecified),14*,i,0.05,i,i,-8
O=C1Nc2ccc(Cl)cc2[C@@](C#CC2CC2)(C(F)(F)F)O1,i,i,-0.31,-8.7*,.,-8
CCN(C[C@H]1N[C@@](CC)(C(=O)OC)[C@H]2C(=O)N(C)C(=O)[C@@H]12)C(=O)C1CCCCC1,.,.,.,.,i,.
CCn1c(C)nc2cc(C(=O)NNC(=O)c3ccc(C)cc3)ccc21,.,.,.,.,i,.
O=S(=O)(NCCc1c[nH]c2ccccc12)c1ccc(F)cc1,.,.,.,.,i,.
